High-throughput results from PubChem.
WNV protease inh = inhibitors of West Nile virus NS2B-NS3 protease | P06935 | 0.18% of 65,000 active | z-score (test concentration not listed) | AID 577 | WNV NS2B-NS3 protease, fluorogenic substrate Ex360/Em465; hits give low values; in the data active = z-score below about -3
Ecoli WT expand = growth inhibitors of E. coli BW25113 wild type | AID 710 | growth inhibition, % at 100 µM | 0.15% of 98,000 active | OD600 absorbance;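 active = growth inhibition above about 50% at one test dose, limit read from the data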;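 also: growth measured after 20 h incubation at 37 °C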
AP complement = orthogonal test for alternative complement pathway inhibitors; Human serum alternative complement pathway, LPS-coated ELISA, C3 deposition; tested in compound mixtures; inhibition, % at 5 µM; 0.08% of 62,000 active;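 active = inhibition above 30% in each of the two pooled mixtures holding the compound, so the lower value exceeds 30%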;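 also: 0% = serum in Mg-EGTA without compound and 100% = EDTA serum blank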
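Assay system: Human serum alternative complement pathway, C3 deposition on LPS-coated wells | Incubation: 1 h serum-compound exposure at 37 °C | Doses: 5 µM per compound in ten-compound mixtures | Read-out: Percent inhibition | Technique: ELISA with HRP anti-human C3 antibody, TMB substrate, absorbance 450 nm | Replication: Two pool placements per compound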
Ecoli tolC = growth inhibitors of E. coli BW25113 tolC mutant; OD615; growth inhibition, % at 10 µM (by protocol); 2.2% of 65,000 active; AID 573;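 active = growth inhibition at or above a cutoff equal to the mean over every tested compound plus 3 SD, cut at about 60% in these data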;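 also: growth measured after 20 h incubation at 37 °C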
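test system = E. coli BW25113 ΔtolC::kan bacteria | medium = LB with kanamycin 50 µg/mL | signal = OD at 615 nm | schedule = 37 °C, 20 h exposure | evaluation = % inhibition of E. coli growth | compound dosing = one dose of 10 µM final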
M1 antag = M1 muscarinic receptor (rat) antagonism. 3.4% of 64,000 active. B-score at 10 µM. AID 628. CHO-M1 cells, Fluo-4 calcium, ACh EC80 antagonist mode; hits give low values. P08482;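 active = calcium fluorescence response, raw or row-and-column corrected B-score, differing from the plate sample mean either way at a set confidence level, mostly lower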
Target sequence (P08482 whole entry, looked up): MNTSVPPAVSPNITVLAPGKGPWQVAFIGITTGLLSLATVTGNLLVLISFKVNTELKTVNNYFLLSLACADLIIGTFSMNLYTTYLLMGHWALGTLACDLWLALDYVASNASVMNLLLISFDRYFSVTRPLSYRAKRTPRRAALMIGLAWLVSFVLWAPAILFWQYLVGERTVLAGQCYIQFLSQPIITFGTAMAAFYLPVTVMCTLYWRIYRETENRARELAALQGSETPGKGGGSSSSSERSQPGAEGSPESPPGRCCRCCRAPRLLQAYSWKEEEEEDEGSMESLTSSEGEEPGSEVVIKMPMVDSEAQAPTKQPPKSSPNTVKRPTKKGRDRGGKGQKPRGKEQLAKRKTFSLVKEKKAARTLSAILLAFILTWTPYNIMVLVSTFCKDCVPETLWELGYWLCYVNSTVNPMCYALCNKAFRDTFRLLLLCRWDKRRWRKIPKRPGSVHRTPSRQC
M1 agonist = activates the M1 muscarinic receptor; CHO-M1 cells, Fluo-4 calcium fluorescence, agonist mode; hits give high values; B-score at 10 µM; 3% of 64,000 active; AID 626;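 active = fluorescence rise, raw or as B-score row- and column-corrected plate score, outside the 99.7% band of its plate's samples, either direction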
M1 ag confirm = rat M1 muscarinic agonism, confirmation | shares compounds with M1 agonist | CHO-M1 cells, Fluo-4 calcium fluorescence, agonist mode; actives lie on both sides | fluorescence change (max-min) at 10 µM | 19% of 1,700 active;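 active = fluorescence change differs from the solvent-only DMSO control mean at a set confidence level in both duplicate runs; inconclusive = differs from solvent-only control mean in just one of two runs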;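 also: an EC20 dose of acetylcholine follows compound addition during the same imaging run; raw fluorescence intensity difference in instrument units with no normalization to controls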
M4 agonist ctr = counter-screen for M1 agonists: activity at rat M4 receptor; 9% of 1,700 active; fluorescence change (max-min) at 10 µM; AID 1741; shares compounds with M1 agonist; CHO M4/Gqi5 cells, Fluo-4 calcium fluorescence, agonist mode; actives lie on both sides;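 active = fluorescence change differing from the plate's solvent-only control wells at 99.7% confidence in both duplicates, whether higher or lower; inconclusive = differs from solvent controls in only one of two duplicates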
Numbers without * were called inactive; u = inconclusive; x = no result given. A selection: hits, their analogues and other compounds. The true share with any hit is near 5.2%.

SMILES	WNV protease inh	Ecoli WT expand	AP complement	Ecoli tolC	M1 antag	M1 agonist	others
CCOc1ccc(CC2C(=O)NC(=O)N(c3ccc(CC)cc3)C2=O)cc1 (centres undefined)	x	-4	x	x	x	x
O=C(C1CC(=O)N(c2ccc(F)c(Cl)c2)C1)N1CCC2(CC1)OCCO2 (centres undefined)	0.69	3	22	3	0.55	-0.49
COc1ccc(CC2C(=O)N(C)C(=O)N(C)C2=O)c(OC)c1	-0.28	4	28	2	-3.6*	6.5*	M1 ag confirm=-3.9;M4 agonist ctr=-24
CC(=NCc1ccc2c(c1)OCO2)c1c(O)n(C)c(=O)n(C)c1=O	0.05	1	13	-16	0.059	-1.1
CC1N(O)C2CCCCCC2N1O (centres undefined)	-0.34	-7	14	-22	0.02	0.98
CC(C)OC(=O)c1c(N)n(CC2CCCO2)c2nc3ccccc3nc12 (centres undefined)	1.9	2	19	16	0.036	0.28
CCCCn1c(=O)c(C(=O)Nc2cnccn2)c(O)c2ccccc21	-0.55	-5	-7	99*	1.1	-0.69
COC(=O)C1C2c3ccccc3OC1(C)N=c1s/c(=C/c3cnn(C)c3C)c(=O)n12 (centres undefined)	-0.21	-2	9	10	0.13	0.27
Cc1cccn2c(=O)c3c(nc12)N1CCC(Cc2ccccc2)CC1C1(C3)C(=O)N(C)C(=O)N(C)C1=O (centres undefined)	-0.15	-2	2	67*	1.1	-2.5
CCn1nc(-c2cccs2)nc2c(=O)n(C)c(=O)nc1-2	-0.88	26	-5	97*	0.17	0.32
O=C1NC(=O)[C@]2(Cc3ccccc3N3CCN(c4ccccc4)CC32)C(=O)N1Cc1ccccc1 (some centres undefined)	-4*	-14	5	18	-0.16	-0.22
CCC(C)n1c(O)c(C(c2ccccn2)c2c(O)n(C(C)CC)c(=S)[nH]c2=O)c(=O)[nH]c1=S (centres undefined)	x	1	x	x	x	x
COc1ccc(CC2C(=O)NC(=O)NC2=O)c(OC)c1	-0.29	-5	4	-12	0.083	-0.13
Cc1ccccc1-n1c(O)c(C=Nc2ccc3c(c2)OCO3)c(=O)[nH]c1=O	-1.3	-2	2	-7	0.02	7.5*
CCCCn1c(=O)c(C(=O)Nc2nc3ccccc3[nH]2)c(O)c2ccccc21	-0.5	x	-4	-8	0.25	-0.85
OC(Cn1c2ccccc2c2ccccc21)C[n+]1cccc2ccccc21 (centres undefined)	x	3	x	x	x	x
N=c1c2c(n(Cc3ccc(Cl)cc3Cl)c3c1CCC3)CCCC2	1.3	21	-5	100*	-1.5	-0.36
CCN1/C(=C\C=C\C2=[N+](CC)c3ccccc3C2(C)C)C(C)(C)c2ccccc21	x	55*	x	x	x	x
CCCCCCCSc1cc(OC)c(CCNC)cc1OC	x	76*	x	x	x	x
O=C(C1CCN(c2nc3ccc(Br)cc3s2)CC1)N1CCC2(CC1)OCCO2	-1	-3	12	0	-5.5*	7.8*
CN1CCC2(CC1)NC(=O)C1=C(CN(C)CC1)N2	1.2	4	11	-11	0.61	1
C=C1C(O)(c2ccccc2)C2CC[N+]1(C)CC2 (centres undefined)	x	-3	x	x	x	x
CCOC(=O)C1C2c3ccccc3O[C@@]1(C)N=C1SCC(=O)N12 (some centres undefined)	-1.2	3	24	-13	1.1*	-0.17
O=C(c1csc2c1CCCCC2)N1CCC2(CC1)OCCO2	-0.67	-2	4	-10	-0.1	0.0094
CCOC(=O)C1=C(N)OC2=C(C(=O)CCC2)C12C(=O)Nc1ccccc12 (centres undefined)	-0.43	-5	12	-2	0.18	0.53
SMILES	WNV protease inh	Ecoli WT expand	AP complement	Ecoli tolC	M1 antag	M1 agonist	others
COc1ccc2c(c1)c(C(=O)CN1CCN(C)CC1)c(C)n2Cc1ccccc1	-1.3	10	-9	20	-0.47	2.6*	M1 ag confirm=u;M4 agonist ctr=-71
CC1(C)CC2(CCO1)NCCN1C(=O)CSC12 (centres undefined)	1.6	-12	12	-15	-0.042	-0.29
FC(F)(F)c1ccc2c(c1)nnn2C1CCN(Cc2nnnn2Cc2ccccc2)CC1	0.72	-26	0	63*	-0.37	-0.68
CCCCCCn1c(N)c(C(=O)NCCN2CCOCC2)c2nc3ccccc3nc21	0.65	3	-6	76*	0.21	0.78
CC(C)CCOC(=O)c1c(N)n(CC2CCCO2)c2nc3ccccc3nc12 (centres undefined)	1	-2	31	60*	0.068	3.1
CCC(=NCCN1CCCCC1)c1c(O)n(C)c(=O)n(C)c1=O	-1	1	x	-5	-0.37	-0.35
CC1CN(O)C2CCc3nonc3C12O (centres undefined)	0.1	4	-11	-6	-0.18	0.23
Cc1ccccc1C1=NCC(=O)N(CC(=O)NCc2ccco2)c2sc3c(c21)CCCC3	-0.7	-1	-3	61*	x	x
CCC(=NCCOc1ccc(Cl)cc1)c1c(O)n(C)c(=O)n(C)c1=O	-1.5	-2	x	22	-1	11*	M1 ag confirm=-9.8;M4 agonist ctr=u
CCOC(=O)C1CCN(/C=C2/C(=O)NC(=O)N(c3ccc(OCC)cc3)C2=O)CC1	-0.5	-6	10	0	-0.13	-3.3*	M1 ag confirm=-7;M4 agonist ctr=-23
CCC(=O)N1c2ccc(S(=O)(=O)CCC(=O)N3CCC4(CC3)OCCO4)cc2CC1C (centres undefined)	1.3	0	17	-23	1.5	-0.86
CN1C(=O)N(C)C(=O)C2(Cc3c(nc4ccccn4c3=O)N3CCC(Cc4ccccc4)CC32)C1=O (centres undefined)	0.41	x	1	20	1.4	-0.8
CCCCCSc1cc(OC)c(CCNC)cc1OC	x	3	x	x	x	x
CC(C)[C@@]1(NC(=O)[C@@H]2C=C3c4cccc5[nH]cc(c45)C[C@H]3N(C)C2)O[C@@]2(O)[C@@H]3CCCN3C(=O)[C@H](Cc3ccccc3)N2C1=O	0.16	x	3	10	0.73	60*
CCOc1ccc2nc(N3CCC(C(=O)N4CCC5(CC4)OCCO5)CC3)sc2c1	x	-6	x	x	x	x
CCC(=NCc1ccc2c(c1)OCO2)c1c(O)n(C)c(=O)n(C)c1=O	0.68	0	-2	14	-0.61	2.9*	M1 ag confirm=12;M4 agonist ctr=-35
CCOC(=O)C1=C(N)OC2=C(C(=O)CCC2)C12C(=O)N1c3c(ccc(C)c32)C(C)=CC1(C)C (centres undefined)	-0.71	-5	25	70*	0.52	0.37
